Experimental data published in ChEMBL document CHEMBL1151684, “Synthesis and antitumoral activity of novel 3-(2-substituted-1,3,4-oxadiazol-5-yl) and 3-(5-substituted-1,2,4-triazol-3-yl) beta-carboline derivatives” (2008).

Experiments:
Type in all cases: functional
786-0 = assay: Growth inhibition of human 786-0 cells after 48 hrs by sulforhodamine B assay; details: 786-0, 48 h; for CC50: read-out: LC50 (the source's name)
Method in brief: (§1)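 Sulforhodamine B colorimetric assay following the NCI standard protocol, with doxorubicin as positive control. Each compound was tested at four concentrations in 10-fold dilutions (0.25 to 250). GI50, the concentration giving 50% growth reduction versus untreated control cells, was derived from dose–response curves.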

OVCAR = assay: Growth inhibition of human OVCAR cells after 48 hrs by sulforhodamine B assay; method in brief: as §1
HT-29 = assay: Growth inhibition of human HT-29 cells after 48 hrs by sulforhodamine B assay; details: HT-29, 48 h; method in brief: as §1
K562 = assay: Growth inhibition of human K-562 cells after 48 hrs by sulforhodamine B assay; details: K562, 48 h; method in brief: as §1
MCF7 = assay: Growth inhibition of human MCF7 cells after 48 hrs by sulforhodamine B assay; details: MCF7, 48 h; method in brief: as §1
[1] = Growth inhibition of human PCO3 cells after 48 hrs by sulforhodamine B assay; details: PCO3, 48 h; method in brief: as §1
UACC-62 = assay: Growth inhibition of human UACC-62 cells after 48 hrs by sulforhodamine B assay; details: UACC-62, 48 h; method in brief: as §1
[2] = Growth inhibition of human NCI-460 cells after 48 hrs by sulforhodamine B assay; details: NCI-460, 48 h; method in brief: as §1

CSc1nnc(-c2cc3c([nH]c4ccccc43)c(-c3ccc(O)cc3)n2)o1
GI50 (786-0): 11.8 µM | TGI (786-0): 24.8 µM | CC50 (786-0): 51.9 µM | GI50 (OVCAR): 13.5 µM | LC50 (concentration killing 50% of the cells, NCI protocol) (OVCAR): 100 µM | TGI (OVCAR): 35 µM | GI50 (HT-29): 12.8 µM | LC50 (concentration killing 50% of the cells present at the start) (HT-29): > 100 µM | TGI (HT-29): 35 µM | GI50 (K562): 10.8 µM | TGI (K562): 28.8 µM | GI50 (MCF7): 7.42 µM | LC50 (concentration killing 50% of cells) (MCF7): 80.3 µM | TGI (MCF7): 23.4 µM | GI50 [1]: 10.5 µM | LC50 (concentration killing 50% of cells) [1]: 59.2 µM | TGI [1]: 24.8 µM | GI50 (UACC-62): 19.1 µM | TGI (UACC-62): > 100 µM | GI50 [2]: 17.8 µM | LC50 (concentration for 50% net cell kill) [2]: > 100 µM | TGI [2]: 73.4 µM

Nn1c(-c2cc3c([nH]c4ccccc43)c(-c3ccc(O)cc3)n2)n[nH]c1=S
GI50 (786-0): 0.26 µM | TGI (786-0): 94.1 µM | CC50 (786-0): > 100 µM | GI50 (OVCAR): 27.5 µM | LC50 (concentration killing 50% of the cells, NCI protocol) (OVCAR): > 100 µM | TGI (OVCAR): 98.4 µM | GI50 (HT-29): 34 µM | TGI (HT-29): > 100 µM | GI50 (K562): 29.9 µM | TGI (K562): > 100 µM | GI50 (MCF7): 61.2 µM | TGI (MCF7): > 100 µM | GI50 [1]: 25.5 µM | TGI [1]: > 100 µM | GI50 (UACC-62): 22.5 µM | TGI (UACC-62): > 100 µM | GI50 [2]: 0.15 µM | TGI [2]: 12.2 µM

CSc1nnc(-c2cc3c([nH]c4ccccc43)c(-c3cccc([N+](=O)[O-])c3)n2)o1
GI50 (786-0): > 100 µM | TGI (786-0): > 100 µM | GI50 (OVCAR): 21.3 µM | TGI (OVCAR): > 100 µM | GI50 (HT-29): 68.1 µM | TGI (HT-29): > 100 µM | GI50 (K562): 21.3 µM | LC50 (concentration causing 50% net cell kill) (K562): > 100 µM | TGI (K562): 81.5 µM | GI50 (MCF7): 79.8 µM | TGI (MCF7): > 100 µM | GI50 [1]: 44.2 µM | TGI [1]: > 100 µM | GI50 (UACC-62): 16.4 µM | LC50 (concentration killing 50% of cells, NCI protocol) (UACC-62): > 100 µM | TGI (UACC-62): 69.4 µM | GI50 [2]: 24.5 µM | LC50 (concentration for 50% net cell kill) [2]: > 100 µM | TGI [2]: 99.2 µM

CN(C)c1ccc(-c2nc(-c3n[nH]c(=S)o3)cc3c2[nH]c2ccccc23)cc1
GI50 (786-0): 14.7 µM | GI50 (OVCAR): 14.7 µM | GI50 (HT-29): 40.5 µM | GI50 (K562): 9.55 µM | GI50 (MCF7): 18.8 µM | GI50 [1]: 14.7 µM | GI50 (UACC-62): 23.8 µM | GI50 [2]: 19.1 µM

CSc1nnc(-c2cc3c([nH]c4ccccc43)c(-c3ccc([N+](=O)[O-])cc3)n2)o1
GI50 (786-0): > 100 µM | GI50 (OVCAR): > 100 µM | GI50 (HT-29): > 100 µM | GI50 (K562): > 100 µM | GI50 (MCF7): > 100 µM | GI50 [1]: > 100 µM | GI50 (UACC-62): > 100 µM | GI50 [2]: > 100 µM

Nn1c(-c2cc3c([nH]c4ccccc43)c(-c3ccccc3)n2)n[nH]c1=S
GI50 (786-0): 10.9 µM | TGI (786-0): 49.4 µM | CC50 (786-0): > 100 µM | GI50 (OVCAR): 12 µM | LC50 (concentration killing 50% of the cells, NCI protocol) (OVCAR): 52.5 µM | TGI (OVCAR): 25.3 µM | GI50 (HT-29): 15 µM | TGI (HT-29): 86.9 µM | GI50 (K562): 9.93 µM | TGI (K562): > 100 µM | GI50 (MCF7): 15 µM | LC50 (concentration killing 50% of cells) (MCF7): > 100 µM | TGI (MCF7): 32.5 µM | GI50 [1]: 10.9 µM | LC50 (concentration killing 50% of cells) [1]: > 100 µM | TGI [1]: 30.6 µM | GI50 (UACC-62): 24.3 µM | TGI (UACC-62): > 100 µM | GI50 [2]: 1.59 µM | LC50 (concentration for 50% net cell kill) [2]: > 100 µM | TGI [2]: 54.7 µM

CSc1nnc(-c2cc3c([nH]c4ccccc43)c(-c3ccc(N(C)C)cc3)n2)o1
GI50 (786-0): > 100 µM | GI50 (OVCAR): > 100 µM | GI50 (HT-29): 87.4 µM | GI50 (K562): > 100 µM | GI50 (MCF7): > 100 µM | GI50 [1]: 92.6 µM | GI50 (UACC-62): > 100 µM | GI50 [2]: > 100 µM

CSc1nnc(-c2cc3c([nH]c4ccccc43)c(-c3ccccc3)n2)o1
GI50 (786-0): 32 µM | TGI (786-0): > 100 µM | GI50 (OVCAR): 0.01 µM | LC50 (concentration killing 50% of the cells, NCI protocol) (OVCAR): 1.6 µM | TGI (OVCAR): 0.1 µM | GI50 (HT-29): 16.2 µM | TGI (HT-29): > 100 µM | GI50 (K562): 0.43 µM | LC50 (concentration causing 50% net cell kill) (K562): 74.7 µM | TGI (K562): 10.4 µM | GI50 (MCF7): 12.2 µM | LC50 (concentration killing 50% of cells) (MCF7): > 100 µM | TGI (MCF7): 31.3 µM | GI50 [1]: 23.6 µM | LC50 (concentration killing 50% of cells) [1]: > 100 µM | TGI [1]: 86.6 µM | GI50 (UACC-62): 99.5 µM | TGI (UACC-62): > 100 µM | GI50 [2]: 3.42 µM | LC50 (concentration for 50% net cell kill) [2]: > 100 µM | TGI [2]: 74.7 µM

CSc1nnc(-c2cc3c([nH]c4ccccc43)c(-c3ccccc3Cl)n2)o1
GI50 (786-0): 48.6 µM | TGI (786-0): > 100 µM | GI50 (OVCAR): 0.01 µM | LC50 (concentration killing 50% of the cells, NCI protocol) (OVCAR): 10.1 µM | TGI (OVCAR): 0.1 µM | GI50 (HT-29): 8.02 µM | LC50 (concentration killing 50% of the cells present at the start) (HT-29): > 100 µM | TGI (HT-29): 99.6 µM | GI50 (K562): 0.17 µM | LC50 (concentration causing 50% net cell kill) (K562): > 100 µM | TGI (K562): 68.4 µM | GI50 (MCF7): 16.8 µM | LC50 (concentration killing 50% of cells) (MCF7): > 100 µM | TGI (MCF7): 51.9 µM | GI50 [1]: 1.03 µM | LC50 (concentration killing 50% of cells) [1]: 73.5 µM | TGI [1]: 3.8 µM | GI50 (UACC-62): 15.2 µM | TGI (UACC-62): > 100 µM | GI50 [2]: 1.64 µM | LC50 (concentration for 50% net cell kill) [2]: > 100 µM | TGI [2]: 4.2 µM
